Assay results from paper PMC2940062 (Cancer, 2010).
Read-outs that look alike come from different tables or passages of the source.

Legend:
[1] = Docetaxel pharmacokinetics in plasma, day 1 of cycle 1; type: in vivo; conditions: human, intravenous
In short: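 Patients with advanced NSCLC got a 60-min i.v. docetaxel infusion on day 1, alongside oral everolimus (5 or 7.5 mg daily) and dexamethasone premedication (8 mg twice daily for 3 days, starting the day before). Peripheral venous blood was drawn into sodium heparin on cycle 1 day 1, centrifuged (4 °C, 3000 × g, 10 min), and plasma stored at −80 °C. Validated LC-MS/MS quantitation was used, with noncompartmental t1/2.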

[2] = single-agent docetaxel, second line NSCLC; cited from earlier work
[3] = Everolimus pharmacokinetics in blood, cycle 1; type: in vivo, human; conditions: for AUC(0-t) / Cmax: human, whole blood, oral
In short: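 NSCLC patients; oral mTOR inhibitor daily on days 1–19 of 3-week cycles, with a 60-min i.v. co-drug infusion on day 1 and dexamethasone premedication. Cycle 1, days 1, 8 and 15: 2 mL venous blood into K-EDTA at 30 min pre-dose and 1, 2, 5, 8 and 24 h post-dose, frozen at −20 °C within 60 min.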

[4] = system: recurrent or refractory NSCLC; conditions: everolimus monotherapy; cited from earlier work
[5] = single agent; cited from earlier work

CC(=O)O[C@@]12CO[C@@H]1C[C@H](O)[C@@]1(C)C(=O)[C@H](O)C3=C(C)[C@@H](OC(=O)[C@H](O)[C@@H](NC(=O)OC(C)(C)C)c4ccccc4)C[C@@](O)([C@@H](OC(=O)c4ccccc4)[C@H]21)C3(C)C [Docetaxel, docetaxel]
half-life [1]: 564 ± 204 min | half-life ([1]; 60 mg/m2): 1010 min | AUC(0-inf) ([1]; 60 mg/m2, AUC0-∞, Day 1, everolimus 5 mg/day, docetaxel 60 mg/m^2, n=1): 2.08 µM·h | Cmax ([1]; 60 mg/m2, Cmax, Day 1, everolimus 5 mg/day, docetaxel 60 mg/m^2, n=1): 1010 nM | half-life ([1]; 75 mg/m2): 524 min | AUC(0-inf) ([1]; 75 mg/m2, AUC0-∞, Day 1, everolimus 5 mg/day, docetaxel 75 mg/m^2, n=3, mean (SD)): 6.95 µM·h | AUC(0-inf) ([1]; 75 mg/m2, AUC0-∞, Day 1, everolimus 7.5 mg/day, docetaxel 75 mg/m^2, n=1): 7.3 µM·h | Cmax ([1]; 75 mg/m2, Cmax, Day 1, everolimus 5 mg/day, docetaxel 75 mg/m^2, n=3, mean (SD)): 1610 nM | incidence of fever with neutropenia [2]: 2–12% | recommended phase II dose (RP2D) (docetaxel day 1 every 3 weeks, in combination with everolimus): 60 mg/m^2

CO[C@H]1C[C@@H]2CC[C@@H](C)[C@@](O)(O2)C(=O)C(=O)N2CCCC[C@H]2C(=O)O[C@H]([C@H](C)C[C@@H]2CC[C@@H](OCCO)[C@H](OC)C2)CC(=O)[C@H](C)/C=C(\C)[C@@H](O)[C@@H](OC)C(=O)[C@H](C)C[C@H](C)/C=C/C=C/C=C/1C [Everolimus, everolimus]
Everolimus exposure (mean AUC and Cmax) versus dose ([3]; 5 and 7.5 mg/day): increased proportionally with dose | AUC(0-t) ([3]; 60 mg/m2, AUC0-24, Day 1, everolimus 5 mg/day, docetaxel 60 mg/m^2, n=3, mean (SD)): 244 ng·h/mL | AUC(0-t) ([3]; 60 mg/m2, AUC0-24, Day 8, everolimus 5 mg/day, docetaxel 60 mg/m^2, n=3, mean (SD)): 329 ng·h/mL | AUC(0-t) ([3]; 60 mg/m2, AUC0-24, Day 15, everolimus 5 mg/day, docetaxel 60 mg/m^2, n=3, mean (SD)): 350 ng·h/mL | Cmax ([3]; 60 mg/m2, Cmax, Day 1, everolimus 5 mg/day, docetaxel 60 mg/m^2, n=3, mean (SD)): 37.7 ng/mL | Cmax ([3]; 60 mg/m2, Cmax, Day 15, everolimus 5 mg/day, docetaxel 60 mg/m^2, n=3, mean (SD)): 51 ng/mL | AUC(0-t) ([3]; 75 mg/m2, AUC0-24, Day 1, everolimus 5 mg/day, docetaxel 75 mg/m^2, n=10, mean (SD)): 330 ng·h/mL | AUC(0-t) ([3]; 75 mg/m2, AUC0-24, Day 1, everolimus 7.5 mg/day, docetaxel 75 mg/m^2, n=4, mean (SD)): 379 ng·h/mL | AUC(0-t) ([3]; 75 mg/m2, AUC0-24, Day 8, everolimus 5 mg/day, docetaxel 75 mg/m^2, n=6, mean (SD)): 336 ng·h/mL | AUC(0-t) ([3]; 75 mg/m2, AUC0-24, Day 15, everolimus 5 mg/day, docetaxel 75 mg/m^2, n=6, mean (SD)): 369 ng·h/mL | AUC(0-t) ([3]; 75 mg/m2, AUC0-24, Day 15, everolimus 7.5 mg/day, docetaxel 75 mg/m^2, n=1): 772 ng·h/mL | Cmax ([3]; 75 mg/m2, Cmax, Day 1, everolimus 5 mg/day, docetaxel 75 mg/m^2, n=10, mean (SD)): 22.4 ng/mL | Cmax ([3]; 75 mg/m2, Cmax, Day 8, everolimus 5 mg/day, docetaxel 75 mg/m^2, n=6, mean (SD)): 35.8 ng/mL | Cmax ([3]; 75 mg/m2, Cmax, Day 15, everolimus 5 mg/day, docetaxel 75 mg/m^2, n=6, mean (SD)): 37.8 ng/mL | Cmax ([3]; 75 mg/m2, Cmax, Day 15, everolimus 7.5 mg/day, docetaxel 75 mg/m^2, n=1): 102 ng/mL | response rate [4]: 5% | inter-patient variability in AUC [5]: 33% | recommended phase II dose (RP2D) (everolimus days 1-19 every 3 weeks, in combination with docetaxel): 5 mg PO daily
